Assay results reported in ChEMBL document CHEMBL1123513, “Role of the C-terminal carboxylate in angiotensin II activity: alcohol, ketone, and ester analogues of angiotensin II” (1986).
Square brackets hold non-standard residues; d marks the D form. Peptide text beside a SMILES is read from it. * marks the point of attachment. αMeF = C[C@](N)(Cc1ccccc1)C(=O)O; Phe(ol) = N[C@H](CO)Cc1ccccc1; X1 = CC(=O)[C@H](Cc1ccccc1)N*

Key:
Rattus norvegicus [1] = species on record: Rattus norvegicus; test: Compound was tested for pressor response in rat; assay type: functional
Procedure, shortened: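 Urethane-anesthetized male Zivic-Miller rats; blood pressure recorded from the cannulated left femoral artery via a linear core transducer. Peptides were injected into the cannulated right jugular vein with an automatic dispensing syringe. An AII dose-response curve was run before and after each analogue, so each animal served as its own control. Dose-response data are given as mean ± SEM, with the number of animals stated.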

Rattus norvegicus [2] = species on record: Rattus norvegicus; test: Compound was tested for oxytocic response in rat; assay type: functional

| Compound | Activity (Rattus norvegicus [1]) [%] | Activity (Rattus norvegicus [2]) [%] |
| --- | --- | --- |
| COC(=O)[C@H](Cc1ccccc1)NC(=O)[C@@H]1CCCN1C(=O)[C@H](Cc1c[nH]cn1)NC(=O)[C@@H](NC(=O)[C@H](Cc1ccc(O)cc1)NC(=O)[C@@H](NC(=O)[C@H](CCCN=C(N)N)NC(=O)[C@H](CC(N)=O)NC(C)=O)C(C)C)C(C)C (Ac-NRVYVHPF-OMe) | 13 | 20 |
| H-NRVYVHPF-OH [ANGIOTENSIN AMIDE] | 100 | 100 |
| CC(=O)N[C@@H](CC(N)=O)C(=O)N[C@@H](CCCN=C(N)N)C(=O)N[C@H](C(=O)N[C@@H](Cc1ccc(O)cc1)C(=O)N[C@H](C(=O)N[C@@H](Cc1c[nH]cn1)C(=O)N1CCC[C@H]1C(=O)N[C@@H](Cc1ccccc1)C(C)=O)C(C)C)C(C)C (Ac-NRVYVHP-X1) | 0.03 | 0.4 |
| COC(=O)[C@](C)(Cc1ccccc1)NC(=O)[C@@H]1CCCN1C(=O)[C@H](Cc1c[nH]cn1)NC(=O)[C@@H](NC(=O)[C@H](Cc1ccc(O)cc1)NC(=O)[C@@H](NC(=O)[C@H](CCCN=C(N)N)NC(=O)[C@H](CC(N)=O)NC(C)=O)C(C)C)C(C)C (Ac-NRVYVHP[αMeF]-OMe) | 0.001 | 0.002 |
| CC(=O)N[C@@H](CC(N)=O)C(=O)N[C@@H](CCCN=C(N)N)C(=O)N[C@H](C(=O)N[C@@H](Cc1ccc(O)cc1)C(=O)N[C@H](C(=O)N[C@@H](Cc1c[nH]cn1)C(=O)N1CCC[C@H]1C(=O)N[C@H](CO)Cc1ccccc1)C(C)C)C(C)C (Ac-NRVYVHP[Phe(ol)]) | 0.001 | 0.09 |
